These results are taken from ChEMBL document CHEMBL5136958, “The development of HEC-866 and its analogues for the treatment of idiopathic pulmonary fibrosis” (RSC Med Chem, 2021).

The nature of series [1]: Half life in Sprague-Dawley rat model of bleomycin-induced pulmonary fibrosis at 2 mg/kg, iv by LC-MS/MS analysis. It counts as ADME, organism-based. The settings on record: in vivo. The method in brief: (§1)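 Male Sprague-Dawley rats with induced pulmonary fibrosis; single i.v. (2.0 mg kg⁻¹) or p.o. (5.0 mg kg⁻¹) administration. Plasma samples stored at −70 °C; the supernatant was analysed by LC-MS/MS for PK parameters.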

Series [2] in a line: AUC(infinity) in Sprague-Dawley rat model of bleomycin-induced pulmonary fibrosis at 2 mg/kg, iv by LC-MS/MS analysis. It is filed as ADME, organism-based. Also on record: time infinity, dose 2 mg/kg, route iv. The settings on record: in vivo. The method in brief: as §1
A short description of series [3]: Oral bioavailability in Sprague-Dawley rat model of bleomycin-induced pulmonary fibrosis at 5 mg/kg by LC-MS/MS analysis. It is filed as ADME, organism-based. The settings on record: in vivo. Put shortly:
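Male Sprague-Dawley rats with induced pulmonary fibrosis were dosed 2.0 mg kg⁻¹ i.v. or 5.0 mg kg⁻¹ p.o. Plasma was stored at -70 °C, and the supernatant was analysed by LC-MS/MS.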

The nature of series [4]: Volume of distribution at steady state in dog at 1 mg/kg, iv by LC-MS/MS analysis. It is filed as ADME, organism-based, Canis lupus familiaris. The settings on record: in vivo, read-out: Vdss.
Series [5] can be described thus: AUClast in dog at 5 mg/kg, po by LC-MS/MS analysis. It is filed as ADME, organism-based, Canis lupus familiaris. Also on record: time 0 - last, dose 5 mg/kg, route po. The settings on record: in vivo.
Series [6] can be described thus: Oral bioavailability in dog at 5 mg/kg by LC-MS/MS analysis. It counts as ADME, organism-based, Canis lupus familiaris. To be noted: in vivo.
A short description of series [7]: Cmax in cynomolgus monkey at 5 mg/kg, po by LC-MS/MS analysis. It is filed as ADME, organism-based, Macaca fascicularis. Also on record: dose 5 mg/kg, route po. The settings on record: in vivo.
Series [8] is described as follows: Half life in monkey liver microsomes by LC-MS/MS analysis. It is filed as ADME, Macaca mulatta, Microsome. To be noted: rhesus monkey. Put shortly:
(§2)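 Liver microsomes (human, monkey, dog, rat, mouse) incubated with test compound at 37 °C with NADPH cofactor; samples at 0, 5, 15, 30, 60 min for half-life and in vitro CLint.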

The nature of series [9]: Half life in rat liver microsomes by LC-MS/MS analysis. It is filed as ADME, Microsome. Put shortly: as §2
(In general: Microsomes from liver hold many membrane-bound enzymes, among them those of drug oxidation.)

Series [10] is described as follows: Intrinsic clearance in rat liver microsomes by LC-MS/MS analysis. It is filed as ADME, Microsome. To be noted: read-out: CLH. The method in brief: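 Liver microsomes were incubated with the compound at 37 °C with NADPH as cofactor and sampled at 0, 5, 15, 30 and 60 min. Half-life (min) and in vitro CLint (mL min⁻¹ kg) were derived from these samples.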
The next series deals with T1, Cytochrome P450 1A2 (Homo sapiens, UniProt P05177).
T1 sequence (P05177 whole entry): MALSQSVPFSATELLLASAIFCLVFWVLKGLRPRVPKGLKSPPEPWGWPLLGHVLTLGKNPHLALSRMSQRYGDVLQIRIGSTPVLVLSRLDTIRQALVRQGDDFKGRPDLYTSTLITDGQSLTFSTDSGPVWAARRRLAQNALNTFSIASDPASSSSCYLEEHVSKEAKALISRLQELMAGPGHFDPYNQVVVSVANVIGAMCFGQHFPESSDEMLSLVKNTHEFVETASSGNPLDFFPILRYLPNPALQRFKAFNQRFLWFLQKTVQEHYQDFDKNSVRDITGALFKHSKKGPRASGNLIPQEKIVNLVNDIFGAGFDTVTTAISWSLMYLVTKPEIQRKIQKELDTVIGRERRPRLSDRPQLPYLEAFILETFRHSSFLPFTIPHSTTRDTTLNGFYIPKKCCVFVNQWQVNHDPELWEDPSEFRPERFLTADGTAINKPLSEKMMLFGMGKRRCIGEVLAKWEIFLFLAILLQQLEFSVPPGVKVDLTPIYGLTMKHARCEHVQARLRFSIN
Put plainly: Inhibition of CYP1A2 in human liver microsomes by LC-MS/MS analysis. It counts as ADME, Microsome. The method in brief:
(§3)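 Human microsomes incubated with CYP-specific substrates (1A2, 2C9, 2C19, 2D6, 3A4) and test compound at 0.0–10 μM; IC50 determined.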

The target in another series is Cytochrome P450 2C9 (Homo sapiens, UniProt P11712). The series can be described thus: Inhibition of CYP2C9 in human liver microsomes by LC-MS/MS analysis. It counts as ADME, Microsome. The method in brief: as §3
The target in a further series is Cytochrome P450 3A4 (Homo sapiens, UniProt P08684). The series can be described thus: Inhibition of CYP3A4 in human liver microsomes by LC-MS/MS analysis. It counts as ADME, Microsome. Put shortly:
as §3

Cytochrome P450 3A4, sequence (P08684 whole entry): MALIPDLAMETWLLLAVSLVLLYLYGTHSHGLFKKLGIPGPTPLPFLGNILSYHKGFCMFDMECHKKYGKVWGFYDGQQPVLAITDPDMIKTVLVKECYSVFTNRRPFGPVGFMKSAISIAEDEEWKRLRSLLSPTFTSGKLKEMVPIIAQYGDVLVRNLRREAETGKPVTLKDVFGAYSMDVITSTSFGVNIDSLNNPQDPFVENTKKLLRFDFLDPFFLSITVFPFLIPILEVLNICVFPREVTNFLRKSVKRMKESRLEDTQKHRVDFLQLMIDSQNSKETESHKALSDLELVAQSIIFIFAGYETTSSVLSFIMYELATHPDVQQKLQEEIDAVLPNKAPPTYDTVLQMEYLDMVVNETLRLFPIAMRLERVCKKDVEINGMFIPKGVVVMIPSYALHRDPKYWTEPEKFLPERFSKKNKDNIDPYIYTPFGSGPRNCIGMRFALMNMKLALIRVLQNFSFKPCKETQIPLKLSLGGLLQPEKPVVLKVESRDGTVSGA
Cytochrome P450 2C9, sequence (P11712 whole entry): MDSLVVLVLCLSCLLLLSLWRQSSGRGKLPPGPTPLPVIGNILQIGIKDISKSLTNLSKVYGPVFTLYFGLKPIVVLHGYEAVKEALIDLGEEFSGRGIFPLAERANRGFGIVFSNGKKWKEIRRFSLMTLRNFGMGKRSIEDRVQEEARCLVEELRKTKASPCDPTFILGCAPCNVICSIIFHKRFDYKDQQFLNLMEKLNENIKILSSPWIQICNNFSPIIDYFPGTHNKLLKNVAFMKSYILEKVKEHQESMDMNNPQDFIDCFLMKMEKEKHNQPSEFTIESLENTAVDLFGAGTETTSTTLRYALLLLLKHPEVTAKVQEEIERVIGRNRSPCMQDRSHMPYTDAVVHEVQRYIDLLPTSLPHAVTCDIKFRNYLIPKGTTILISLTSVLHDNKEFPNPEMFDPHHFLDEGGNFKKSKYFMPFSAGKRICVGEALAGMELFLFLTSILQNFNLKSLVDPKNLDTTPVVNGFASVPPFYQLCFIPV

Regarding `Cc1cc(=O)n(-c2ccc(N3CCC(Cc4ccc(Cl)c(F)c4)CC3)c(Cl)c2)c(C)n1`, the figures for the half-life in series [1], in [8] and in [9] were 26 h, 0.695 h and 1.71 h, respectively. For the same compound, in series [2], the AUC(0-inf) (commonly the area under the concentration-time curve extrapolated to infinity) was found to be 7980 ng·h/mL. Also, the values for the bioavailability in series [3] and in series [6] were 105% and 15%, respectively. In series [4], the Vd was 1.8 L/kg. Besides, in series [5], the AUC(0-t) – broadly, exposure summed from dosing to a finite time, without extrapolation to infinity – was 5910 ng·h/mL. Moreover, in [7], the concentration peaked (Cmax) at 1060 ng/mL. The CLint scaled in [10] came to 24.2 mL/min/kg. Further, the IC50 against Cytochrome P450 1A2, on Cytochrome P450 2C9 and against Cytochrome P450 3A4 was > 10 µM in each case.
